# Measurements collected from several papers.
# Compare with care: the assays were run in different laboratories.
# Target: STE20/SPS1-related proline-alanine-rich protein kinase (STK39, Homo sapiens, UniProt Q9UEW8)
SMILES,test,setting,remaining binding [%]
N[C@@H]1CCN(c2nccc(-c3cnn4ncccc34)n2)C1,binding,1 µM,100
COc1cnc(Nc2cccc(S(N)(=O)=O)c2)nc1N1CCN(c2ccccc2)C(=O)C1,"binding, competition with immobilised ligand",1 µM,99
C=CC(=O)N1CCC(C(=O)NCC(=O)N2CCN(c3nc(-c4cnc(N)nc4C(F)F)nc(N4CCOCC4)n3)CC2)CC1,"binding, competition with immobilised ligand",1 µM,76
FC(F)(F)c1ccc2c(c1)nc(-c1cccnc1)n2C1CC1,"cell-free assay, competition with immobilised ligand",1 µM,100
O=C(c1ccc(Nc2ncc(Cl)c(-c3ccc(Cl)s3)n2)cc1)N1CCC(N2CCCC2)CC1,"binding, competition with immobilised ligand",1 µM,48
COc1ccnn2ncc(-c3ccnc(N(C)C)n3)c12,binding,1 µM,49
CS(=O)(=O)NCC[C@H](NC(=O)c1cncc2c1cnn2-c1ccc(F)cc1)c1ccnc(S(C)(=O)=O)c1,"cell-free assay, competition with immobilised ligand",1 µM,80
Cc1cnn2ncc(-c3ccnc(N(C)C)n3)c2c1,binding,1 µM,100
c1cncc(-c2cccc(Nc3nccc(NC4CCCCC4)n3)c2)c1,"binding, competition with immobilised ligand",10 µM,97
COc1ncc2cc3ccccc3nc2c1C#N,"cell-free assay, competition with immobilised ligand",5 µM,100
O=C1NC(c2ccccn2)Sc2ccccc21 (stereo not drawn),"cell-free assay, competition with immobilised ligand",1 µM,89
CCN1CCN(Cc2ccc(C(=O)Nc3ccc(C)c(Oc4ccc5c(c4)CC(=O)N5)c3)cc2C(F)(F)F)CC1,"binding, competition with immobilised ligand",1 µM,68
CN(C)c1ncnc(-c2ccc3nc(Nc4cc(CN5CCN(C(=O)CC(F)(F)F)CC5)ccn4)[nH]c3c2)c1Cl,"cell-free assay, competition with immobilised ligand",1 µM,69
CN(C)c1ncc(F)c(-c2cnn3ncccc23)n1,binding,1 µM,74
Cn1nc(C(F)(F)F)cc1-c1cnc(N2CCc3cc(S(=O)(=O)Nc4c(F)cc(Cl)cc4F)cc(N4CCCC4=O)c32)nc1,"cell-free assay, competition with immobilised ligand",1 µM,91
O=C(c1ccc(Nc2nccc(-c3cc4ccccc4s3)n2)cc1)N1CCC(N2CCCC2)CC1,"binding, competition with immobilised ligand",1 µM,85
O=C(NCc1ncc(C(F)(F)F)cc1Cl)c1ccc2c(c1)C1(CCS(=O)(=O)CC1)[C@H](C1CC1)N2S(=O)(=O)c1ccc(F)cc1,"cell-free assay, competition with immobilised ligand",1 µM,84
c1cnn2ncc(-c3ccnc(N4CCC45COC5)n3)c2c1,binding,1 µM,41
Cc1cnc(Nc2ccc(C(=O)N3CCC(N4CCCC4)CC3)cc2)nc1-c1cc2ccccc2s1,"binding, competition with immobilised ligand",1 µM,53
O=C(NCC1CCOCC1)c1n[nH]cc1NC(=O)c1c(F)cccc1F,"binding, competition with immobilised ligand",1 µM,96
C[C@H]1CCN(c2nccc(-c3cnn4ncccc34)n2)C1,binding,1 µM,62
